Source: PubChem BioAssay
CSN inh = blocks human CSN-mediated cullin deneddylation; Q92905; Purified CSN, SCF-Nedd8-OG deneddylation, fluorescence polarization; inhibition, % at 12.5 µM; 360,000 tested, 0.38% active;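 active means pattern-corrected inhibition above about 35%, with an unprinted fluorescence ratio check between 0.5 and 1.5, limit read from the data, passing the limit was not always enough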;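 further: 0% = enzyme with substrate and 100% = substrate without enzyme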
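Schedule: reaction 90 min, room temperature / Assay system: HEK293T-derived human Csn5 enzyme / Input: Csn5 at 0.24 nM final / Measure: inhibition of Csn5 cleavage, % / Control set: substrate-only high control, full reaction low control / Technique: fluorescence polarization of the substrate / Buffer or medium: Tris/NaCl/DTT buffer, pH 7.5 / Reagent: SCFSkp2-Nedd8OG substrate at 10 nM final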
TPT1 inhibitor = blocks Candida albicans tRNA 2'-phosphotransferase | recombinant caTPT1, FP RNA substrate dephosphorylation | inhibition, % at 5 µM | 300,000 tested, 0.81% active | AID 1962;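 active means inhibition above the mean of all tested compounds plus 3 SD, set per screening campaign, cut at about 24% in these data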;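 further: plate controls were DMSO alone for no effect and ferristatin control at 100 nM for full effect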
Rpn11 inh = blocks the human proteasome subunit Rpn11; O00487; human 26S proteasome, Ub4-pepOG fluorescence polarization; 20S core pre-blocked with epoxomicin; inhibition, % at 20 µM; 360,000 tested, 0.59% active;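 active means inhibition at 20 µM, scaled to each plate's controls, above about 33%, limit read from the data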
HNF4A DNA FP = change in binding of human HNF4 alpha to DNA; HNF4a-FITC DNA binding, fluorescence polarization, 1 h; activity change, % at 10 µM; 360,000 tested, 0.3% active; AID 1224865; in the data active means activity change above about 30%, passing the limit was not always enough
Target sequence (P41235 whole entry, looked up): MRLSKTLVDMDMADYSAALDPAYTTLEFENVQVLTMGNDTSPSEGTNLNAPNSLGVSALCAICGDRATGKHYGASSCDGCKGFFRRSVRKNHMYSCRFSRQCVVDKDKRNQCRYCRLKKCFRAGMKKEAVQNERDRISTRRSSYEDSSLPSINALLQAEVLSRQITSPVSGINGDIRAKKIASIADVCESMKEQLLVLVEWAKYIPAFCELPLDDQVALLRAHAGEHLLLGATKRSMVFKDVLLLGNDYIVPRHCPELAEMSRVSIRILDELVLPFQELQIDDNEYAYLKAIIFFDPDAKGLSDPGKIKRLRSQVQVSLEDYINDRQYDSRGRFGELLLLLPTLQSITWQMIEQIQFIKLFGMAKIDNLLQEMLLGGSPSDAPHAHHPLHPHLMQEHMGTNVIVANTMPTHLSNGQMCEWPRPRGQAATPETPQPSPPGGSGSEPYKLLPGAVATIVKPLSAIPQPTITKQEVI
caTPT1 confirm = confirmation of Candida albicans TPT1 inhibitors | recombinant caTPT1, fluorescence polarization, RNase T1 coupled | shares compounds with TPT1 inhibitor | inhibition, % at 5 µM | 2,400 tested, 74% active | AID 2149;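 active means inhibition above the primary screen limit, the mean inhibition of all tested compounds plus 3 SD, cut at about 25% in these data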
RNase T1 counter = RNase T1 inhibition in TPT1 counter-screen | shares compounds with TPT1 inhibitor | RNase T1 cleavage, fluorescence polarization, 1536-well | inhibition, % at 5 µM | 2,400 tested, 83% active | AID 2153;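 active means inhibition above the solvent-only control well mean plus 3 SD, limit set per screening run, cut at about 23% in these data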;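 further: plate controls were DMSO wells with enzyme for no effect and wells without RNase T1 for full effect; inhibitors block cleavage so intact labeled substrate keeps polarization high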
Target sequence (P00651 whole entry, looked up): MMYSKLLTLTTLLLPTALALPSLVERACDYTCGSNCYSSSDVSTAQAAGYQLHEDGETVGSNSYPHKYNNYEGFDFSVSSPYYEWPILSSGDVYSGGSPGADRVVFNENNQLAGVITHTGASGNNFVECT
* hit, by the source's call; / = no result shown; + = active, no number. Most compounds without a hit are left out; they make up all but 1.5% or so of the library.

SMILES	CSN inh	TPT1 inhibitor	Rpn11 inh	HNF4A DNA FP	caTPT1 confirm	RNase T1 counter
O=c1c(O)c(-c2cccs2)oc2ccccc12	-1	25*	-3	-7	25*	36*
CCCCC(=O)Nc1ccc(C(=O)Nc2ccc(OC)cc2[N+](=O)[O-])cc1	131	27*	/	95	54*	63*
O=C(NNC(=S)NC1CCCCC1)c1sc2ccccc2c1Cl	-14	-6	-4	4	/	/
CC(C)c1ccc(C2C3CSCC=C3C(C#N)=C(N)C2(C#N)C#N)cc1 (centres undefined)	/	36*	/	/	38*	48*
Cc1nn(-c2ccc(F)cc2)c(Cl)c1/C=N/NC(=O)c1cccc(S(=O)(=O)N2CCCC2)c1	5	-1	14	-3	/	/
CCN(CC(=O)Nc1ccc(N2CCOCC2)cc1)C(=O)Cc1ccccc1	2	/	-1	2	/	/
CSc1nsc(/C=C/Nc2ccc(C)cc2)c1C#N	17	31*	/	96	50*	59*
COc1ccccc1N=Nc1nc(-c2ccccc2)c(-c2ccccc2)[nH]1	7	25*	23	19	33*	42*
CCN(Cc1nc2ccccc2c(=O)[nH]1)C(=O)c1cccc(S(=O)(=O)N2CCc3ccccc32)c1	-9	/	-2	2	/	/
O=C(c1ccco1)N1CCN(C(=O)c2cccc3c2C(=O)N(C2CCCCC2)C3)CC1	-6	27*	-7	0	20	26*
CCN(CC)CCCOc1ccc(Cl)c(Cl)c1	0	134*	1	-1	9	15
Cc1ccc2c(nc3s/c(=C/c4cccs4)c(=O)n32)c1C	4	/	11	6	/	/
COc1ccc(C(=O)c2sc3nc(C)cc(-c4cccs4)c3c2N)cc1OC	20	73*	/	36	73*	78*
Cc1nnc(-c2cccc(Br)c2)c2cn(-c3cccc(Br)c3)nc12	-24	47*	/	125	79*	84*
Cc1cccc(C)c1NC(=O)CN(C)C(=O)CN1C(=O)NC(C)(C)C1=O	0	/	-4	5	/	/
NC(=O)c1nsc(C(=O)N(c2ccc3c(c2)OCCO3)C(C(=O)NCC2CCCO2)c2ccc(F)cc2)c1N (centres undefined)	-1	-4	0	1	/	/
CCOC(=O)C1=CN(Cc2cccc(F)c2)S(=O)(=O)N(CC)C1c1ccc(C(F)(F)F)cc1 (centres undefined)	0	/	1	0	/	/
CCOc1cc(/C=C2\C(=O)ON=C2c2ccccc2)cc(Br)c1O	6	40*	12	5	137*	138*
CCOC(=O)c1nn(-c2ccc(Cl)cc2Cl)c(=N)c(C#N)c1C	/	95*	/	/	81*	87*
CC(=O)NC(=S)c1c(N)n(Cc2ccccc2)c(=O)n(C)c1=O	/	38*	/	/	32*	43*
CC[C@]12c3[nH]c4ccc(Cl)cc4c3CCN1C(=O)[C@@H](CC(=O)NCc1ccc(OC)c(OC)c1)C[C@@H]2C(=O)N1CCN(C(=O)c2ccco2)CC1	-4	/	-4	-1	/	/
CCOc1ccc(C2CC(c3c(O)c4ccccc4oc3=O)=NN2c2ccccc2)cc1OC (centres undefined)	64	69*	/	64	80*	82*
CCN1/C(=C/c2cc[n+](CCCS(=O)(=O)[O-])c3ccccc23)Sc2ccccc21	14	48*	22	28	37*	52*
NS(=O)(=O)c1ccc(CCNC(=O)COC(=O)c2ccc([N+](=O)[O-])o2)cc1	-8	/	-1	0	/	/
N#Cc1c(C(F)(F)F)cc(-c2ccccc2)nc1SCc1nc(N)nc(N2CCOCC2)n1	60*	46*	37	29	56*	60*
SMILES	CSN inh	TPT1 inhibitor	Rpn11 inh	HNF4A DNA FP	caTPT1 confirm	RNase T1 counter
O=C(CC1OC(=O)c2ccccc21)Nc1ccccc1N1CCOCC1 (centres undefined)	0	-5	-8	-1	/	/
CCOC(=O)[C@]12CCC=C1N(Cc1ccco1)C(=O)[C@H](CC(=O)N1CCCCC1)C2	1	/	/	-2	/	/
O=Cc1ccc(N2CCCCCC2)cc1	2	0	3	1	/	/
Cn1c(=S)[nH]c2sc3c(c2c1=O)CCC(C(C)(C)C)C3 (centres undefined)	1	2	-10	0	/	/
Cc1ccc(N(C(=O)c2csnn2)C(C(=O)NC2CCCCC2)c2ccccn2)cc1 (centres undefined)	3	-4	0	0	/	/
CC(C)(C)NS(=O)(=O)c1cc(C(=O)Nc2sccc2C#N)ccc1Cl	31	36*	/	28	32*	43*
O=C(/C=C/c1ccco1)N1CCC(Cc2ccccc2)CC1	19	131*	23	-11	2	2
Clc1ccc(-c2nc3ccc(Br)cn3c2Cc2cccc(Cl)c2)cc1	6	/	22	3	/	/
CCCCc1ccc(CC2S/C(=C(\C#N)C(=O)N3CCOCC3)N(c3ccccc3)C2=O)cc1 (centres undefined)	2	35*	10	0	62*	74*
CCN(CC)c1cccc(OCC(=O)N(C)CCC#N)c1	18	43*	/	32	41*	51*
Cc1nc2ccc3nc(NC(=O)c4ccc5c(c4)OCCO5)sc3c2s1	9	10	32	6	/	/
CCOCc1nnc(NC(=O)c2cc(OC)c(OC)c(OC)c2)s1	-1	1	-2	2	/	/
Cn1cccc1C(=O)NNC(=O)COc1ccccc1Cl	-1	/	0	1	/	/
S=C(Nc1ccc(Cl)cc1)N(CCCN1CCOCC1)Cc1cccs1	1	57*	-2	2	4	5
O=C(Oc1coc(CSc2ncccn2)cc1=O)c1ccccc1[N+](=O)[O-]	0	46*	-4	-4	6	10
COc1ccc(C(=O)NC(=S)Nc2ccc(N3CCCC3)cc2)cc1	2	5	6	2	/	/
CSc1ccccc1NC(=O)CN(C)C(=O)c1ccc(NC(=O)c2cccs2)cc1	5	/	2	-1	/	/
CCOc1ccc(CCNC(=O)Cn2ncn3nc(-c4ccc(OC)cc4)cc3c2=O)cc1OCC	-2	-4	4	-2	/	/
Cc1cc(-c2cccs2)c2c(N)c(C(=O)c3ccc4c(c3)OCO4)sc2n1	15	37*	4	33	58*	67*
O=C(NCc1ccccn1)c1cccc(S(=O)(=O)N2CCCCC2)c1	-3	/	5	1	/	/
O=C(NC1CCN(Cc2ccccc2)CC1)c1cccc(S(=O)(=O)Nc2ccc(SC(F)F)cc2)c1	0	/	3	-1	/	/
Cc1ccc(O)c(C(=O)c2cc(C#N)c(=O)n(-c3nccs3)c2)c1	-104	56*	/	35	54*	61*
Cc1[nH]c2ccccc2c1C(=O)CSC(=S)N(C)C1CCCCC1	3	128*	-3	-1	12	14
CCN1C[C@@H]2[C@@H]3C(=O)N(C)C(=O)[C@@H]3[C@](C)(C1=O)N2C(=O)c1ccc(Cl)c(Cl)c1	-6	/	-2	-2	/	/
